From ChEMBL document CHEMBL3272345, “Specificity in enzyme inhibition. 3. Synthesis of 5-substituted 2,2-dimethyl-4-imidazolidinones as inhibitors of tyrosine decarboxylase and histidine decarboxylase” (1976)
Activity calls are given as the source filed them. No cut-off for these calls is given here.

Legend:
[1] = target: T1, Decarboxylase (Enterococcus faecalis) (UniProt Q8KXD2); assay: Inhibition of Streptococcus faecalis tyrosine decarboxylase assessed as 14CO2 production using 0.8 mM L-tyrosine-1-14C as substrate at 5 mM after 20 mins by scintillation counting analysis
T1 sequence (whole entry): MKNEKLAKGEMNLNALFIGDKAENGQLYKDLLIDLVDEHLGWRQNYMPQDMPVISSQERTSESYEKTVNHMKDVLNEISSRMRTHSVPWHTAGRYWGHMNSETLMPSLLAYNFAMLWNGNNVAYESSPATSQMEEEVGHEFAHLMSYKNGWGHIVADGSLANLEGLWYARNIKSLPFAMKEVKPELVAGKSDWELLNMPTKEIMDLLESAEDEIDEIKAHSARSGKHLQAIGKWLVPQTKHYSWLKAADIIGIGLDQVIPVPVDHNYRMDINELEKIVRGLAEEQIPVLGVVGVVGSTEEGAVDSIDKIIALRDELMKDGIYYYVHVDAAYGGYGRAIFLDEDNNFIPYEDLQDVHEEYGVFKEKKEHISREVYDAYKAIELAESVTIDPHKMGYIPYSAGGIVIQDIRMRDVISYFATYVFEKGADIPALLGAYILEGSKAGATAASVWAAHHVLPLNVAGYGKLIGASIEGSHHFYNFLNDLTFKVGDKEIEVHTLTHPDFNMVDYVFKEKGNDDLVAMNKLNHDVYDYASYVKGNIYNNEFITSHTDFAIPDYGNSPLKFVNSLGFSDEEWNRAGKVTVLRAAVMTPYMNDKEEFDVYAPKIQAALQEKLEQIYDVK
Summary of the method: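 Crude acetone-powder enzyme from S. faecalis, 8 × 10⁻³ mg per 0.5 ml, in 0.075 M citrate–0.15 M phosphate pH 5.5 with 0.5 mM pyridoxal 5-phosphate. Substrate L-tyrosine-1-¹⁴C (2.85 × 10⁻¹ μCi/μmol). Inhibitor tested at 5 mM, 37° for 20 min, stopped with TCA. ¹⁴CO₂ trapped in hyamine hydroxide for 20 min and counted by scintillation. Percent inhibition versus no-inhibitor controls, mean of triplicate runs.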

[2] = target: T1, Decarboxylase (Enterococcus faecalis); assay: Inhibition of Streptococcus faecalis tyrosine decarboxylase assessed as 14CO2 production using 10 mM L-phenylalanine-1-14C as substrate at 5 mM after 20 mins by scintillation counting analysis
Summary of the method: (§1)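 Crude S. faecalis tyrosine decarboxylase acetone powder (0.5 mg) used as the phenylalanine decarboxylase. Buffer was citrate–phosphate/0.2 M NaPO₄ pH 5.5 with 0.5 mM pyridoxal 5-phosphate, and the substrate was L-phenylalanine-1-¹⁴C (10⁻² μCi/μmol). Inhibitor at 5 mM. Incubated at 37° with shaking, stopped by TCA. ¹⁴CO₂ absorbed 30 min into hyamine and counted by scintillation. Percent inhibition versus controls, average of triplicates.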

[3] = target: T1, Decarboxylase (Enterococcus faecalis); assay: Inhibition of Streptococcus faecalis tyrosine decarboxylase assessed as 14CO2 production using 5 mM L-phenylalanine-1-14C as substrate at 5 mM after 30 mins by scintillation counting analysis; summary of the method: as §1
[4] = target: T2, Histidine decarboxylase (Rattus norvegicus) (UniProt P16453); assay: Inhibition of fetal rat histidine decarboxylase at 1 mM
T2 sequence (whole entry): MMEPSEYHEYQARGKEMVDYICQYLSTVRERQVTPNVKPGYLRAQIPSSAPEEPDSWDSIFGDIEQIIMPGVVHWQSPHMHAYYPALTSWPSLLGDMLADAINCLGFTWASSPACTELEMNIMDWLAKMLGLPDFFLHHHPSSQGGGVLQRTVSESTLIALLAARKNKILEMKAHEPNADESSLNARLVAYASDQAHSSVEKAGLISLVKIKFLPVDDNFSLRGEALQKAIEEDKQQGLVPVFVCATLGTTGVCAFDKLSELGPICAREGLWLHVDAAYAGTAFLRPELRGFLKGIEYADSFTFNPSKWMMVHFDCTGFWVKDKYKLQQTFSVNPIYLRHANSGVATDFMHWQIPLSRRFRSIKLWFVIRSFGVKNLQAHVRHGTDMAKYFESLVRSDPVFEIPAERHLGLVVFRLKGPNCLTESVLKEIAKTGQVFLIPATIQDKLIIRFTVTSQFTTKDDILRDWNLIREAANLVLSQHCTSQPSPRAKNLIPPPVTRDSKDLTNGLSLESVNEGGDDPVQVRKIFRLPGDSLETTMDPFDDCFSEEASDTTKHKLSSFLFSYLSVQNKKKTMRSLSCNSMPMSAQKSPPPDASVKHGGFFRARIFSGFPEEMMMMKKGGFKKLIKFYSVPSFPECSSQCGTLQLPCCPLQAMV

Ileum = assay: Inhibition of histamine-induced response in guinea pig ileum at 1 mM; type: functional; conditions: Cavia porcellus

Row | inhibition [1] | inhibition [2] | inhibition [3] | inhibition [4] | Compound | inhibition at 1000 µM (Ileum)
1 | 38% | 31% | 39% | – | CC1(C)NC(=O)[C@H](Cc2ccc(O)cc2)N1 | –
2 | – | 7% | 9% | – | CC1(C)NC(=O)C(c2ccccc2)N1 (racemic) | –
3 | 10% | 13% | 17% | – | CC1(C)NC(=O)C(Cc2ccccc2)N1 (racemic) | –
4 | – | 33% | 42% | – | CC1(C)NC(=O)[C@H](Cc2c[nH]c3ccccc23)N1 | –
5 | – | 24% | 27% | inactive | CC1(C)NC(=O)[C@H](Cc2cnc[nH]2)N1 | 57%
